Published values collected from several papers.
Compare with care: the assays were run in different laboratories.

CC(C)c1ccccc1[C@@H]1CCCN1C1CC2(CCN(c3ccc(C(=O)NS(=O)(=O)c4ccc(NC[C@H]5CC[C@](C)(O)CC5)c([N+](=O)[O-])c4)c(Oc4cnc5[nH]ccc5c4)c3)CC2)C1 — IC50 (MINO; cell growth or viability, ATP luminescence; 48 h): 13 nM
O=C(O)c1ccc2c(c1)nc(Nc1cccc(Cl)c1)c1ccncc12 — IC50 (NCI-H226; cell growth or viability, resazurin; 48 h): 14200 nM
O=C(O)c1cccnc1Nc1cccc(C(F)(F)F)c1 — GI50 (NCI-H226; cell growth or viability, CCK-8; 72 h): > 40000 nM
C=CC(=O)NC1CCN(c2ncc3ncnc(Nc4ccc(Oc5ccc6c(c5)ncn6C)c(C)c4)c3n2)CC1 — EC50 (Hs766T; cell growth or viability): 1150 nM
CN(C)C(=O)c1cc2cnc(Nc3ccc(N4CCNCC4)cn3)nc2n1C1CCCC1 — IC50 (human Neutrophil; reactive oxygen species, inhibitor): 1670 nM
C=C(F)C(=O)N1CCN(c2nc(OC[C@@H]3CCCN3C)nc3c2CCN(c2cccc4cccc(Cl)c24)C3)C[C@@H]1CC#N — IC50 (Calu-1; cell growth or viability, ATP luminescence; 3D culture): 40.9 nM
CC1(C)CCC(CN2CCN(c3ccc(C(=O)NS(=O)(=O)c4ccc(NCC5CCOCC5)c([N+](=O)[O-])c4)c(Oc4cnc5[nH]ccc5c4)c3)CC2)=C(c2ccc(Cl)cc2)C1 — IC50 (SU-DHL-8; cell growth or viability, ATP luminescence; 48 h): 5380 nM
C=CC(=O)N1CCN(c2nc(=O)n(-c3c(C)ccnc3C(C)C)c3nc(-c4c(O)cccc4F)c(F)cc23)[C@@H](C)C1 — IC50 (Calu-1; cell growth or viability, ATP luminescence): 7.75 nM
C=CC(=O)c1cccnc1Nc1cc(C(F)(F)F)ccc1OCc1ccccc1 — GI50 (NCI-H226; cell growth or viability, CCK-8; 72 h): 12800 nM
